“Also recorded” adds a separate entry of the source.
Tests used:
[1] = system: PLEKHH2 alternative splicing in COS7 cells; test: PLEKHH2 mini-gene splicing control; format: cell-based; settings: 500 µM; splicing not regulated by Sam68
Summary of the method: (§1)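 COS7 cells were co-transfected with the 60 CGG-repeat mini-gene and a PLEKHH2 or cTNT mini-gene, whose splicing is not under Sam68 control. Compound treatment and RT-PCR followed the same procedure: medium with test compound for 16–24 h, total RNA extraction, reverse transcription, 25–30 PCR cycles, then gel separation and quantification of the splice isoforms.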

fully paired RNAs = test: Competition dialysis, fully paired RNAs; format: binding; settings: 2 µM RNA, 0.7 µM ligand
Summary of the method: (§2)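 2 µM RNA or DGCR8Δ protein was placed in dialysis units (MWCO 2,000) immersed in 0.7 µM ligand. Two buffer-only units were tracked by absorbance to confirm equilibration. SDS was then added to 1% final, and absorbance gave total ligand inside the units and free ligand in the dialysate. Bound ligand was calculated as total minus free.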

[2] = system: Bcl-x exon 2 alternative splicing in COS7 cells; test: Bcl-x pre-mRNA splicing by RT-PCR in FXTAS cell model; format: cell-based
Summary of the method: (§3)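 COS7 cells were grown in DMEM with 10% FBS and GlutaMax. At 90–95% confluency they were transfected with equal amounts of a plasmid carrying 60 CGG repeats and an SMN2 or Bcl-x mini-gene. About 5 h later, medium containing test compound replaced the transfection mix. After 16–24 h, total RNA was extracted with on-column DNase digestion. Roughly 300 ng was reverse transcribed and 150 ng went to PCR for 25–30 cycles. Isoforms were gel-separated, imaged and quantified.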

[3] = system: SMN2 exon 7 alternative splicing in COS7 cells; test: SMN2 pre-mRNA splicing by RT-PCR in FXTAS cell model; format: cell-based
Summary of the method: as §3

[4] = target: RNA containing one 5’CGG/3’GGC motif (1x1 nucleotide GG internal loop); test: RNA-binding assay via Hoechst 33258 dye displacement; settings: competition with Hoechst 33258 (1 µM), RNA 1 µM
Summary of the method: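 RNA was annealed at 60 °C for 5 min in phosphate buffer (8 mM Na₂HPO₄ pH 7.0, 185 mM NaCl, 0.1 mM EDTA, BSA), then slow-cooled. Titrating RNA into 1000 nM Hoechst 33258 (ex 360/40, em 460/40 nm) gave the dye Kd. Test compound was then titrated into 1 µM RNA plus 1 µM Hoechst. Loss of fluorescence was fit to a competitive binding equation to obtain Kd.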

[5] = system: cardiac troponin T (cTNT) alternative splicing in COS7 cells; test: cTNT mini-gene splicing control; format: cell-based; settings: 500 µM; splicing not regulated by Sam68
Summary of the method: as §1

r(CGG)12 = test: Competition dialysis, r; format: binding; settings: 2 µM RNA, 0.7 µM ligand
Summary of the method: as §2

DGCR8Δ = test: Competition dialysis, DGCR8Δ; format: binding; settings: 2 µM protein, 0.7 µM ligand
Summary of the method: as §2

[6] = system: r(CGG)^exp nuclear foci in COS7 cells; test: FISH assay of r; format: cell-based; settings: COS7 cells expressing r(CGG)60 and GFP
Summary of the method: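 COS7 cells on coverslips were co-transfected with r(CGG)60 and GFP plasmids, then treated with test compound. Cells were fixed in 4% paraformaldehyde for 15 min and permeabilized with 0.5% Triton X-100. They were prehybridized for 30 min in 2X SSC/40% formamide, then hybridized for 2 h with a (CCG)8-Cy3 DNA probe. After DAPI counterstaining, cells were imaged by confocal or fluorescence microscopy; only GFP-positive cells were scored for nuclear foci.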

r(CGG)12-DGCR8Δ complex = test: TR-FRET protein displacement assay; format: biochemical
[7] = COS7 cells expressing r(CGG)60, 100 µM
[8] = COS7 cells expressing r(CGG)60, 500 µM
[9] = cells that do not express r(CGG)60

Cc1c2cc[n+](CCN3CCCCC3)cc2c(C)c2c1[nH]c1ccc(O)cc12 [1a, 9-hydroxy-5,11-dimethyl-2-(2-(piperidin-1-yl)ethyl)-6H-pyrido[4,3-b]carbazol-2-ium]
Effect on PLEKHH2 alternative splicing [1]: did not affect | Amount of ligand partitioned into fully paired RNAs relative to r(CGG)12 (fully paired RNAs): less than half | Improvement of Bcl-x splicing dysregulation [2, 7]: Statistically significant improvement | Bcl-x splicing [2, 8]: restoration of wild type splicing patterns | Bcl-x pre-mRNA splicing defects ([2]; COS7 cells, CGG 60X mini-gene, Figure 4B): improves Bcl-x pre-mRNA splicing defects | Effect on Bcl-x splicing [2, 9]: No statistically significant effect | Improvement of SMN2 splicing defects ([3]; COS7 cells expressing r(CGG)60, 20 µM): improvement of SMN2 splicing defects can be observed | SMN2 pre-mRNA splicing level relative to wild type [3, 7]: approximately 70 % of wild type | SMN2 pre-mRNA splicing [3, 8]: restores pre-mRNA splicing to levels wild type | SMN2 pre-mRNA splicing defects ([3]; COS7 cells, CGG 60X mini-gene, Figure 4A): improves SMN2 pre-mRNA splicing defects | Effect on SMN2 splicing [3, 9]: No statistically significant effect | Kd [4]: 0.076 ± 0.004 µM | Effect on cTNT alternative splicing [5]: did not affect | Binding to r(CGG)12 (r(CGG)12): binds tightly | Binding to DGCR8Δ (DGCR8Δ): very little binding | Size and number of r(CGG)exp nuclear foci [6]: reduces the size and the number of foci; also recorded: decreases r(CGG)^exp-protein aggregates | Percentage displacement at 25 µM (r(CGG)12-DGCR8Δ complex; 25 µM compound, protein displaced from r(CGG)12): 85 ± 1% | IC50 (r(CGG)12-DGCR8Δ complex; read-out: IC50 for disruption of the r(CGG)12-DGCR8Δ complex, TR-FRET assay): 13 ± 0.4 µM

From paper PMC3477254 (ACS chemical biology, 2012)
